Reference: BindingDB's records for doi:10.1021/jm960868t (Organix, 1997)

Target: Sodium-dependent dopamine transporter (Macaca fascicularis, UniProt Q9GJT6)
Assay: Inhibition of [3H]WIN-35428 binding to dopamine transporter using of Cynomolgus monkey caudate-putamen
In short: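 Caudate-putamen membranes (washed in 50 mM Tris-HCl pH 7.4, 3800g spins) incubated at 4 mg original wet tissue/mL with 0.3 nM [3H]WIN35,428 and 7–14 competitor concentrations in 50 mM Tris-HCl/100 mM NaCl pH 7.4, 2 h at 0–4 °C. Filtered on BSA-soaked GF/B filters, scintillation counting. Nonspecific binding defined with 30 μM (–)-cocaine. IC50 computed by EBDA; independent experiments in triplicate.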

Sequence of Sodium-dependent dopamine transporter (Q9GJT6 whole entry): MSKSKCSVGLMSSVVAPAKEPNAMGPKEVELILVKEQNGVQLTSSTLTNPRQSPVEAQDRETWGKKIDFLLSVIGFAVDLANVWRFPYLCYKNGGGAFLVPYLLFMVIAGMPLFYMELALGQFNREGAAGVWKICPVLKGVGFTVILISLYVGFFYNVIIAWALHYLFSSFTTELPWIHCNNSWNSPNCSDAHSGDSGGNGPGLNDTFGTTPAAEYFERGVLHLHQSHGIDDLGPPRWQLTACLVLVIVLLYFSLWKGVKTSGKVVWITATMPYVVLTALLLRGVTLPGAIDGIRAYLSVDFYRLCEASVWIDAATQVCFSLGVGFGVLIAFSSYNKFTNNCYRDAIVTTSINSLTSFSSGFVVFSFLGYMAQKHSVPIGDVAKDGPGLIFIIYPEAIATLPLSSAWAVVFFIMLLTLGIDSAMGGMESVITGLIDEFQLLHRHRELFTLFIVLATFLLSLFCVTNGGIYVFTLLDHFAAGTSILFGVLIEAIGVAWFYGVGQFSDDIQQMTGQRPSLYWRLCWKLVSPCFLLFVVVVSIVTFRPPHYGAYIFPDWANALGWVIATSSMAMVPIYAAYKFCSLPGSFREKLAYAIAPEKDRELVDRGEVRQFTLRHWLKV

Compound	IC50
COC(=O)[C@@H]1C2CCC(C[C@@H]1OC(c1ccc(F)cc1)c1ccc(F)cc1)N2CCCN1CC[S][Re]2(=[O])[S]CC[N]2C(=O)C1 (some centres not stated)	343 nM
COC(=O)C1C(c2ccc(Cl)c(Cl)c2)CC2CCC1N2CCC[N+]12CC[S][Re]13(=[O])[S]CC[N]3C(=O)C2 (stereo not drawn) [[N-[2-[(3'-N'-Propyl-3''beta-(3,4-dichlorophenyl)tropane-2''beta-carboxylic acid methyl ester)(2-mercaptoethyl)amino]acetyl]-2-aminoethanethiolato]rhenium(V) oxide]	37.2 nM
